Assay results from ChEMBL document CHEMBL1131637, “Novel and selective 5-HT2C/2B receptor antagonists as potential anxiolytic agents: synthesis, quantitative structure-activity relationships, and molecular modeling of substituted 1-(3-pyridylcarbamoyl)indolines” (J Med Chem, 1998).

Assays:
[1] = tested on: Rattus norvegicus; assay: Percentage change unpunished lever presses from mean score on 6-8 rats at 10 mg/kg po1h pretest; type: functional
[2] = tested on: Rattus norvegicus; assay: Percentage change unpunished lever presses from mean score on 6-8 rats at 5 mg/kg po1h pretest; type: functional
[3] = tested on: Rattus norvegicus; assay: Percentage change punished lever presses from mean score on 6-8 rats(P<0.001) at 1 mg/kg po1h pretest; type: functional
[4] = species: Rattus norvegicus; assay: The dose required to reverse […]- induced hypolocomotion in rat by 50 %; type: functional; details: ip, 0.5 h, read-out: ID50 (the source's name)
[5] = tested on: Rattus norvegicus; assay: Percentage change punished lever presses from mean score on 6-8 rats at 0.5 mg/kg po1h pretest; type: functional
[6] = tested on: Rattus norvegicus; assay: Percentage change unpunished lever presses from mean score on 6-8 rats at 0.5 mg/kg po1h pretest; type: functional
[7] = tested on: Rattus norvegicus; assay: Percentage change punished lever presses from mean score on 6-8 ratsP<0.001) at 20 mg/kg po1h pretest; type: functional
[8] = tested on: Rattus norvegicus; assay: Percentage change unpunished lever presses from mean score on 6-8 rats at 1 mg/kg po1h pretest; type: functional
[9] = target: T1, 5-hydroxytryptamine receptor 2C (Homo sapiens, UniProt P28335); assay: Binding affinity towards cloned human 5-hydroxytryptamine 2C receptor expressed in HEK 293 cells using [3H]mesulergine as radioligand; type: cell-based, HEK293
T1 sequence (P28335 whole entry): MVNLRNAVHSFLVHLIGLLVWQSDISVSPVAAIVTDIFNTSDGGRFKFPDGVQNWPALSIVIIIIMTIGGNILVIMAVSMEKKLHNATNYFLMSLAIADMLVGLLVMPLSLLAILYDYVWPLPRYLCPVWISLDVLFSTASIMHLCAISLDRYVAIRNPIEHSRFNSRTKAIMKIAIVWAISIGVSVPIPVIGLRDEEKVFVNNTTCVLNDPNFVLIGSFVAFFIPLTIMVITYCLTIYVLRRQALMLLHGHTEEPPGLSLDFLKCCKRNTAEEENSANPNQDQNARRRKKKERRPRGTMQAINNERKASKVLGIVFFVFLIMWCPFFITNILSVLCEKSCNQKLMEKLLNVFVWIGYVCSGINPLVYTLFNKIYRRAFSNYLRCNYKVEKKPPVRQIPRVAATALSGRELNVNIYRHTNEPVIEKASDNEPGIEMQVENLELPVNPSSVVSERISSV

[10] = tested on: Rattus norvegicus; assay: Percentage change unpunished lever presses from mean score on 6-8 rats(P<0.01) at 20 mg/kg po1h pretest; type: functional
[11] = tested on: Rattus norvegicus; assay: Percentage change punished lever presses from mean score on 6-8 ratsP<0.001) at 5 mg/kg po1h pretest; type: functional
[12] = target: 5-hydroxytryptamine receptor 2A (Homo sapiens, UniProt P28223); assay: Binding affinity towards human 5-hydroxytryptamine 2A receptor expressed in HEK 293 cells using [3H]ketanserin as radioligand; type: cell-based, HEK293
Chain of 5-hydroxytryptamine receptor 2A (P28223 whole entry): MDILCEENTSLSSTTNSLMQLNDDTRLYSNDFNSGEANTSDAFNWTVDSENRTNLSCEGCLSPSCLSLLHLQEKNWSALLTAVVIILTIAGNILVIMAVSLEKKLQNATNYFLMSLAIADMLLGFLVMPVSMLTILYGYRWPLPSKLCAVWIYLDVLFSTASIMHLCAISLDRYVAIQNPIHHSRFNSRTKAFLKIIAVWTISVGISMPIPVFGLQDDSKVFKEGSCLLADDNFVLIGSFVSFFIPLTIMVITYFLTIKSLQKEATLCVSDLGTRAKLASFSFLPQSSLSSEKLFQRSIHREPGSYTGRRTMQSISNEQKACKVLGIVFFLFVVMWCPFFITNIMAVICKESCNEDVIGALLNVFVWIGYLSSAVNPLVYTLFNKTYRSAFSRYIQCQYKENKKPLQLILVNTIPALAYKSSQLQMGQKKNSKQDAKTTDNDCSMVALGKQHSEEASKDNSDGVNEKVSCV
Procedure, shortened: (§1)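 Radioligand binding on human cloned receptors stably expressed in HEK 293 cells; 5-HT2A labelled with [3H]ketanserin, 5-HT2B with [3H]-5-HT. Values are means of at least two determinations, each within 0.2 log unit of the mean.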

[13] = tested on: Rattus norvegicus; assay: Percentage change unpunished lever presses from mean score on 6-8 rats(P<0.05) at 2 mg/kg po1h pretest; type: functional
[14] = tested on: Rattus norvegicus; assay: Percentage change punished lever presses from mean score on 6-8 ratsP<0.001) at 10 mg/kg po1h pretest; type: functional
[15] = tested on: Rattus norvegicus; assay: Percentage change punished lever presses from mean score on 6-8 ratsP<0.001) at 2 mg/kg po1h pretest; type: functional
[16] = tested on: Rattus norvegicus; assay: Percentage change punished lever presses from mean score on 6-8 rats(P<0.001) at 2 mg/kg po1h pretest; type: functional
[17] = tested on: Rattus norvegicus; assay: Percentage change punished lever presses from mean score on 6-8 rats(P<0.001) at 10 mg/kg po1h pretest; type: functional
[18] = tested on: Rattus norvegicus; assay: Percentage change unpunished lever presses from mean score on 6-8 rats at 20 mg/kg po1h pretest; type: functional
[19] = tested on: Rattus norvegicus; assay: Percentage change unpunished lever presses from mean score on 6-8 ratsP<0.01) at 1 mg/kg po1h pretest; type: functional
[20] = tested on: Rattus norvegicus; assay: Percentage change punished lever presses from mean score on 6-8 rats(P<0.001) at 20 mg/kg po1h pretest; type: functional
[21] = tested on: Rattus norvegicus; assay: Percentage change punished lever presses from mean score on 6-8 rats(P<0.01) at 5 mg/kg po1h pretest; type: functional
[22] = tested on: Rattus norvegicus; assay: Percentage change unpunished lever presses from mean score on 6-8 ratsP<0.05)at 2 mg/kg po1h pretest; type: functional
[23] = target: 5-hydroxytryptamine receptor 2B (Homo sapiens, UniProt P41595); assay: Binding affinity towards cloned human 5-hydroxytryptamine 2B receptor expressed in HEK 293 cells using [3H]5-HT as radioligand; type: cell-based, HEK293; procedure, shortened: as §1
Chain of 5-hydroxytryptamine receptor 2B (P41595 whole entry): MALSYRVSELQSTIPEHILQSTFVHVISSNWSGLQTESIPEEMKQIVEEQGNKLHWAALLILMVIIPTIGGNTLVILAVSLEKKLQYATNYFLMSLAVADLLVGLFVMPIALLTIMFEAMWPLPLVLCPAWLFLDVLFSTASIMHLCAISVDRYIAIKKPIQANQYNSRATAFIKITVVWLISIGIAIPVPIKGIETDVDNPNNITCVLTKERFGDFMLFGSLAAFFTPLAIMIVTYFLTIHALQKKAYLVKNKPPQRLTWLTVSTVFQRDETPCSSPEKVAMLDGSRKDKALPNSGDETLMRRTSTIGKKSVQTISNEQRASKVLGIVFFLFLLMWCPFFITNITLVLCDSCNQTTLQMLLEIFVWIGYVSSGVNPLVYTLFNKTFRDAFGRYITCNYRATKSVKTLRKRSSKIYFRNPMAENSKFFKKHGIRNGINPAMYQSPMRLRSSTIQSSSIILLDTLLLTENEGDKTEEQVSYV

[24] = tested on: Rattus norvegicus; assay: Percentage change unpunished lever presses from mean score on 6-8 rats at 2 mg/kg po1h pretest; type: functional
[25] = tested on: Rattus norvegicus; assay: Percentage change punished lever presses from mean score on 6-8 rats(P<0.001) at 5 mg/kg po1h pretest; type: functional
[26] = tested on: Rattus norvegicus; assay: Percentage change punished lever presses from mean score on 6-8 rats at 0.2 mg/kg po1h pretest; type: functional
[27] = tested on: Rattus norvegicus; assay: Percentage change unpunished lever presses from mean score on 6-8 rats at 0.2 mg/kg po1h pretest; type: functional
[28] = tested on: Rattus norvegicus; assay: Percentage change punished lever presses from mean score on 6-8 rats(P<0.001) at 0.5 mg/kg po1h pretest; type: functional

| SMILES | Ki [9] [nM] | Ki [12] [nM] | ED50 [4] [mg/kg] | also measured |
| --- | --- | --- | --- | --- |
| CSc1cc2c(cc1Br)N(C(=O)Nc1cccnc1)CC2 | 2 | 501 | 3 | Change [1]: 3%; Change [2]: 4%; Change [3]: 24%; Change [5]: 0%; Change [6]: 0%; Change [7]: 53%; Change [8]: 2%; Change [10]: 6%; Change [11]: 28%; Change [13]: 5%; Change [14]: 38%; Change [15]: 29% |
| CSc1cc2c(cc1C(F)(F)F)N(C(=O)Nc1cccnc1)CC2 | – | – | 1.2 | Change [16]: 36%; Change [1]: -2%; Change [2]: 2%; Change [3]: 30%; Change [5]: 6%; Change [17]: 46%; Change [6]: 3%; Change [18]: 0%; Change [19]: 10%; Change [20]: 76%; Change [21]: 38%; Change [22]: 4% |
| CCOc1cc2c(cc1Cl)N(C(=O)Nc1cccnc1)CC2 | 25.1 | 3980 | 3.4 | – |
| O=C(Nc1cccnc1)N1CCc2cc(Br)cc([N+](=O)[O-])c21 | 316 | 3980 | – | – |
| O=C(Nc1cccnc1)N1CCc2c(Cl)cccc21 | 501 | 3980 | – | – |
| CSc1cc2c(cc1I)N(C(=O)Nc1cccnc1)CC2 | 2 | 501 | 3.2 | – |
| CCc1cc2c(cc1Cl)N(C(=O)Nc1cccnc1)CC2 | 5.01 | 398 | – | – |
| CC(C)(C)c1cc2c(cc1Cl)N(C(=O)Nc1cccnc1)CC2 | 20 | 631 | – | Ki [23]: 158 nM |
| O=C(Nc1cccnc1)N1CCc2ccccc21 | 1260 | – | – | – |
| CSc1c(Cl)cc2c(c1Cl)CCN2C(=O)Nc1cccnc1 | 2.51 | 63.1 | – | – |
| O=C(Nc1cccnc1)N1CCc2cc(-c3ccccc3)c(Cl)cc21 | 126 | 3980 | – | – |
| CC(C)(C)c1ccc2c(c1Cl)CCN2C(=O)Nc1cccnc1 | 39.8 | 631 | – | – |
| Cc1c(Cl)cc2c(c1Cl)CCN2C(=O)Nc1cccnc1 | 3.98 | 31.6 | – | – |
| O=C(Nc1cccnc1)N1CCc2cc([N+](=O)[O-])ccc21 | 316 | > 6310 | – | – |

Further lines, with some results ahead:

| Ki [9] [nM] | Ki [12] [nM] | SMILES | ED50 [4] [mg/kg] | also measured |
| --- | --- | --- | --- | --- |
| 79.4 | 2000 | CC(C)c1ccc2c(c1)CCN2C(=O)Nc1cccnc1 | – | – |
| 25.1 | 3160 | CSc1cc2c(cc1OC(F)(F)F)N(C(=O)Nc1cccnc1)CC2 | – | – |
| 3.16 | 1580 | CC(C)Oc1cc2c(cc1C(F)(F)F)N(C(=O)Nc1cccnc1)CC2 | 1.4 | Ki [23]: 3.98 nM |
| 15.8 | > 6310 | CC(C)Oc1cc2c(cc1Cl)N(C(=O)Nc1cccnc1)CC2 | 4 | – |
| 25.1 | > 6310 | CC(C)c1cc2c(cc1C(F)(F)F)N(C(=O)Nc1cccnc1)CC2 | – | – |
| 31.6 | 1260 | O=C(Nc1cccnc1)N1CCc2cc(C(F)(F)F)ccc21 | – | – |
| 6.31 | 1580 | CCOc1cc2c(cc1C(F)(F)F)N(C(=O)Nc1cccnc1)CC2 | 1 | Change [24]: 1%; Change [16]: 24%; Change [2]: 0%; Change [3]: 33%; Change [25]: 31%; Change [26]: 5%; Change [27]: 3%; Change [6]: 3%; Change [8]: 4%; Change [28]: 31% |
| 6.31 | 158 | O=C(Nc1cccnc1)N1CCc2cc(Cl)c(C(F)(F)F)cc21 | – | – |
| 50.1 | 501 | O=C(Nc1cccnc1)N1CCc2ccc(C(F)(F)F)cc21 | – | – |
| 6.31 | > 6310 | CCCSc1cc2c(cc1C(F)(F)F)N(C(=O)Nc1cccnc1)CC2 | – | Ki [23]: 15.8 nM |
| 3.98 | 2510 | CSc1cc2c(cc1C(F)(F)C(F)(F)F)N(C(=O)Nc1cccnc1)CC2 | 5 | Ki [23]: 31.6 nM |
| 50.1 | 3160 | CC(=O)c1cc2c(cc1C(F)(F)F)N(C(=O)Nc1cccnc1)CC2 | – | – |
